Measured values from different studies.
Each line is one published result; the experiments were not run side by side.
Target: 5-hydroxytryptamine receptor 7 (HTR7, Homo sapiens, UniProt P34969)
Concentration: 10 µM

Structure (SMILES) | read-out | technique | inhibition
COc1cc(NC(C)=O)c(Cl)cc1C(=O)Nc1nccs1 | ligand displacement | radioligand | -7.7%
N#Cc1cc(Cn2c(N3CCCC3)nc3ccccc32)ccc1F | ligand displacement |  | -11.2%
C[C@@H](c1cccc(C#N)c1)n1cc(Cl)cc(C(N)=O)c1=N | ligand displacement |  | 4.17%
Oc1cccc(Nc2nc(-c3ccc(F)cc3F)cs2)c1 | ligand displacement | radioligand | -31.9%
CCN(CC)c1ccc(C2Nc3ccc(C(=O)c4ccccc4)cc3NC3=C2C(=O)CC(C)(C)C3)cc1 (stereo not drawn) | ligand displacement | radioligand | 4%
COc1cc2c3c(c1OC)-c1cc4c(cc1CC3N(C)CC2c1ccccc1)OCO4 (stereo not drawn) | ligand displacement | radioligand | < 50%
CC(C)(C)OC(=O)N1CCCC1CNC1CCC(c2cc(F)ccc2F)(S(=O)(=O)c2ccc(Cl)cc2)CC1 (stereo not drawn) | cell-free assay |  | 70.7%
CCCNc1nc2ccccc2n1Cc1ccc(Cl)cc1 | ligand displacement |  | 13.5%
COc1cc2c3c(c1OC)-c1cc4c(cc1CC3N(C)CC2)OCO4 (racemic) | ligand displacement | radioligand | 96.7%
